In ChEMBL document CHEMBL5674889, “Enhanced JunD/RSK3 signalling due to loss of BRD4/FOXD3/miR-548d-3p axis determines BET inhibition resistance” (2020):
The source made the active and inactive calls. No cut-off for these calls is given here.

Key:
MDA-MB-231 [1] = experiment: Effect on human BRD4-knockdown MDA-MB-231 cells assessed as miR-548d-3p expression at 1 uM by real-time PCR analysis; type: functional, cell-based
MDA-MB-231 [2] = experiment: Antiproliferative activity in human RPS6KA2 expressed in JUND knock-down MDA-MB-231 cells assessed as inhibition of cell growth at 1 uM by CCK-8 assay; type: functional, cell-based
MDA-MB-231 [3] = experiment: Antiproliferative activity in human JUND-overexpressing MDA-MB-231 cells assessed as cell viability at 1 uM by CellTiter-Glo luminescent cell viability assay; type: functional, cell-based
Summary of the method: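 Stable JUND-knockdown (shRNA, puromycin 1.0 μg/ml selection) or JUND-overexpressing clones and vector controls, seeded 3000 cells/well and adhered overnight, then given DMSO or JQ1 (1 μM) for 48 h. Read-out CellTiter-Glo luminescence normalized to DMSO control; triplicates, mean ± SD, one-way ANOVA.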

BT-549 [4] = experiment: Induction of apoptosis in human BT-549 cells at 1 uM by FACS assay; type: functional, cell-based
Summary of the method: (§1)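 Stable clones (vector, RSK3-overexpressing or RPS6KA2-knockdown) treated ± JQ1 1 μM. Cells washed twice in PBS, resuspended at 1 × 10^6 cells/ml in binding buffer, stained with Annexin V-FITC and propidium iodide for 10 min at room temperature in the dark, then read by flow cytometry. Three independent experiments; one-way ANOVA.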

MDA-MB-231 [5] = experiment: Effect on JUND dependent RPS6KA2 transcription in human JUND-knockdown MDA-MB-231 cells assessed reduction in transcription level at 1 uM by ChIP-RT-PCR analysis; type: functional, cell-based
Summary of the method: (§2)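 ChIP-qPCR used ~1 × 10^6 cross-linked JUND-knockdown or control cells treated with DMSO or 1 μM for 6 h. Immunoprecipitated DNA was quantified by real-time PCR with primers specific to the RPS6KA2 enhancer. Non-specific primers downstream of the gene 3′ end served as control.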

BT-549 [6] = experiment: Effect on JUND dependent RPS6KA2 transcription in human JUND-knockdown BT-549 cells assessed reduction in transcription level at 1 uM by ChIP-RT-PCR analysis; type: functional, cell-based; summary of the method: as §2
HEK-293T = experiment: Effect on induction of RPS6KA2 transcription in human HEK293T cells transfected with RPS6KA2 assessed as luciferase activity at 1 uM for 6 hrs by Luciferase reporter assay; type: functional, cell-based
Summary of the method: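 HEK293T were transfected with wild-type or mutant RPS6KA2 enhancer luciferase construct, ± JUND co-transfection (FuGene 6, 24 h). Cells then treated with DMSO or JQ1 1 μM for 6 h. Dual-luciferase activity expressed as fold over vector control; three experiments in triplicate.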

MDA-MB-231 [7] = experiment: Effect on induction of RPS6KA2 transcription in human MDA-MB-231 cells assessed as JunD protein expression at 1 uM for 24 hrs by Western blot analysis; type: functional, cell-based
MDA-MB-231 [8] = experiment: Effect on induction of RPS6KA2 transcription in human MDA-MB-231 cells assessed as enhanced luciferase activity at 1 uM for 6 hrs by Luciferase reporter assay; type: functional, cell-based
Summary of the method: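 Control or JunD-shRNA BLBC cells were transfected with the RPS6KA2 enhancer luciferase reporter (FuGene 6, 24 h) and then treated with DMSO or JQ1 1 μM for 6 h. Dual-luciferase read-out given as fold induction over vector control. Three experiments in triplicate.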

MDA-MB-231 [9] = experiment: Effect on human MDA-MB-231 cells assessed as JunD protein expression in the presence of miR-548d-3p at 1 uM by Western blot analysis; type: functional, cell-based
BT-549 [10] = experiment: Antiproliferative activity in human BT-549 cells assessed as cell growth in the presence of miR-548d-3p at 1 uM by CCK-8 assay; type: functional, cell-based
Summary of the method: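 BLBC cells transfected with miR-548d-3p mimic or inhibitor, with or without JQ1; growth read by CCK-8 assay relative to DMSO-treated control, seeded at 3000/well. Triplicates, mean ± SD, one-way ANOVA.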

BT-549 [11] = experiment: Effect on human BRD4-knockdown BT-549 assessed as decreased luciferase activity at 1 uM for 6 hrs by Luciferase reporter assay; type: functional, cell-based
MDA-MB-231 [12] = experiment: Antiproliferative activity in human FOXD3-knockdown MDA-MB-231 cells assessed as cell growth at 1 uM by CCK-8 assay; type: functional, cell-based
BT-549 [13] = experiment: Antiproliferative activity in human BT-549 cells assessed as cell growth in the presence of erlotinib at 1 uM by CellTiter-Glo luminescent cell viability assay; type: functional, cell-based
Summary of the method: (§3)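 BLBC cells seeded at 3000/well, adhered overnight, then exposed to JQ1 (1 μM) with or without an EGFR inhibitor (1 μM) for 48 h; control and RPS6KA2-shRNA clones tested. Viability by CellTiter-Glo luminescence, background-subtracted and normalized to DMSO-treated control; triplicates, mean ± SD, one-way ANOVA against JQ1 alone.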

BT-549 [14] = experiment: Antiproliferative activity in human BT-549 cells assessed as cell growth in the presence of gefitinib at 1 uM by CellTiter-Glo luminescent cell viability assay; type: functional, cell-based; summary of the method: as §3
BT-549 [15] = experiment: Antiproliferative activity in human BT-549 cells assessed as cell growth in the presence of EAI045 at 1 uM by CellTiter-Glo luminescent cell viability assay; type: functional, cell-based; summary of the method: as §3
MDA-MB-231 [16] = experiment: Antiproliferative activity in human MDA-MB-231 cells assessed as cell growth in the presence of gefitinib at 1 uM by CellTiter-Glo luminescent cell viability assay; type: functional, cell-based; summary of the method: as §3
MDA-MB-231 [17] = experiment: Antiproliferative activity in human MDA-MB-231 cells assessed as cell growth in the presence of erlotinib at 1 uM by CellTiter-Glo luminescent cell viability assay; type: functional, cell-based; summary of the method: as §3
MDA-MB-231 [18] = experiment: Antiproliferative activity in human MDA-MB-231 cells assessed as cell growth in the presence of osimertinib at 1 uM by CellTiter-Glo luminescent cell viability assay; type: functional, cell-based; summary of the method: as §3
MDA-MB-231 [19] = experiment: Effect on human MDA-MB-231 cells assessed as EGFR protein expression at 1 uM by Western blot analysis; type: functional, cell-based
MDA-MB-231 [20] = experiment: Antiproliferative activity in human MDA-MB-231 cells assessed as cell growth for 48 hrs in the presence of osimertinib at 1 uM by CCK-8 assay; type: functional, cell-based
Summary of the method: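 Cells seeded 3000/well, adhered overnight, treated with JQ1 (1 μM) with or without osimertinib (1 μM) for 48 h; growth by CCK-8 kit, normalized to DMSO-treated control; triplicates, mean ± SD, one-way ANOVA.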

MDA-MB-231 [21] = experiment: Induction of apoptosis in human MDA-MB-231 cells in the presence of osimertinib at 1 uM by flow cytometry analysis; type: functional, cell-based
Summary of the method: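 Cells given JQ1 and/or osimertinib, then stained with Annexin V-FITC plus propidium iodide (10 min, room temperature, dark; 1 × 10^6 cells/ml in binding buffer after two PBS washes) and analysed by flow cytometry; one-way ANOVA.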

MDA-MB-231 [22] = experiment: Effect on human RPS6KA2 transfected MDA-MB-231 cells by measuring luciferase activity at 20 uM by Luciferase reporter assay; type: functional, cell-based
MDA-MB-231 [23] = experiment: Induction of apoptosis in human MDA-MB-231 cells expressing vector control assessed as early apoptotic cells at 1 uM by Annexin V-FITC flow cytometric analysis (reference value: 4.02%); type: functional; summary of the method: as §1
MDA-MB-231 [24] = experiment: Induction of apoptosis in human MDA-MB-231 cells expressing vector control assessed as late apoptotic cells at 1 uM by Annexin V-FITC flow cytometric analysis (reference value: 2.4%); type: functional; summary of the method: as §1

Cc1sc2c(c1C)C(c1ccc(Cl)cc1)=N[C@@H](CC(=O)OC(C)(C)C)c1nnc(C)n1-2
Activity (MDA-MB-231 [1]): Active
Activity (MDA-MB-231 [2]): Active
Activity (MDA-MB-231 [3]): Active
Activity (BT-549 [4]): Active
Activity (MDA-MB-231 [5]): Active
Activity (BT-549 [6]): Active
Activity (HEK-293T): Active
Activity (MDA-MB-231 [7]): Active
Activity (MDA-MB-231 [8]): Active
Activity (MDA-MB-231 [9]): Active
Activity (BT-549 [10]): Active
Activity (BT-549 [11]): Active
Activity (MDA-MB-231 [12]): Active
Activity (BT-549 [13]): Active
Activity (BT-549 [14]): Active
Activity (BT-549 [15]): Active
Activity (MDA-MB-231 [16]): Active
Activity (MDA-MB-231 [17]): Active
Activity (MDA-MB-231 [18]): Active
Activity (MDA-MB-231 [19]): Active
Activity (MDA-MB-231 [20]): Active
Activity (MDA-MB-231 [21]): Active
Activity (MDA-MB-231 [22]): Active
Activity (MDA-MB-231 [23]): 16.3%
Activity (MDA-MB-231 [24]): 5.48%
